High-throughput results from PubChem.
TRPC4 act: TRPC4 (mouse) channel activation; 310,000 tested, 0.49% active; Q9QUQ5; B-score at 10 µM; HEK293 TRPC4beta/mu-opioid, Fluo4 calcium fluorescence; stronger effect = higher value; AID 2237;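 active = B-score above 5 SD of library B-scores, and initial fluorescence ratio not above library mean plus 5 SD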;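 note: positive B-score marks a calcium rise read as TRPC4 activation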
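Assay system: HEK293 stable line with TRPC4beta plus mu-opioid receptor; schedule: 45 min room-temperature Fluo4 loading, 110 s read; technique: kinetic Fluo4 calcium fluorescence; evaluation: integrated baseline-normalised fluorescence ratio, converted to per-well B score; controls: buffer (low) and maximal DAMGO (high)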
TRPC6 act: activators of mouse TRPC6 channel; HEK293-TRPC6 membrane potential dye fluorescence; stronger effect = higher value; 310,000 tested, 0.13% active; B-score at 10 µM;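 active = B-score of the integrated fluorescence ratio above library mean plus 3 SD, and starting fluorescence ratio within library mean plus 5 SD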;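 note: higher score means more depolarization so channel activation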
Target sequence (Q61143 whole entry, looked up): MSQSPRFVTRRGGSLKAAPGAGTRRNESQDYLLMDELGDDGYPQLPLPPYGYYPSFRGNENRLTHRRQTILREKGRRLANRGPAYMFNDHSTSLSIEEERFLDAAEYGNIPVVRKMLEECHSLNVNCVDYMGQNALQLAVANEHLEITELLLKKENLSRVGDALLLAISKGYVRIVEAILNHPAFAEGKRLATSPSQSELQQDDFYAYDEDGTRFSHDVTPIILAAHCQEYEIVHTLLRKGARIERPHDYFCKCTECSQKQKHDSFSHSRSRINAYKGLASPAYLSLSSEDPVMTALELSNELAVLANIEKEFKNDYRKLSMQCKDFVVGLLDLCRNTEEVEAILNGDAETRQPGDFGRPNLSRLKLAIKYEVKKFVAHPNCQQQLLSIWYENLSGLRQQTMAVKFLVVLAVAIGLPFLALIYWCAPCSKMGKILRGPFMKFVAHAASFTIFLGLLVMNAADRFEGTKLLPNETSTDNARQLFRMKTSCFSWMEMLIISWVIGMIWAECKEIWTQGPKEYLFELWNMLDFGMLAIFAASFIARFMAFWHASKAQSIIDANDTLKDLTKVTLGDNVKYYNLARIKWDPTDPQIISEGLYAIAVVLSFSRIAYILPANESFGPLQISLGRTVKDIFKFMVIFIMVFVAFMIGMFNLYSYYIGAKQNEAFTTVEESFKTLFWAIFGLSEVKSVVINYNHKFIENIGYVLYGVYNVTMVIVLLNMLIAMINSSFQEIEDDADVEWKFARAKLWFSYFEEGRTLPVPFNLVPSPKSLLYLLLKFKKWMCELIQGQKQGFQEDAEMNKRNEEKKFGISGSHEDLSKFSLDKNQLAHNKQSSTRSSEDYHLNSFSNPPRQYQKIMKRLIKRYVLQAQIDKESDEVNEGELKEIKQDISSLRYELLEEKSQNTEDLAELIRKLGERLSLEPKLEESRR
TRPC4 potent: TRPC4 (mouse) allosteric potentiation; HEK293 TRPC4beta/mu-opioid, DAMGO EC20, Fluo-4 Ca2+ flux; stronger effect = higher value; B-score at 10 µM; Q9QUQ5; 310,000 tested, 0.42% active;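 active = B-score of calcium response area above 5 SD of library B-scores, with initial fluorescence ratio within 5 SD of library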
TRPC6 inhibitor: blocks the mouse TRPC6 cation channel | B-score at 10 µM | HEK293-TRPC6, membrane potential dye, ACh-evoked depolarization; stronger effect = lower value | 310,000 tested, 1.1% active;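 active = B-score under library mean minus 3 SD, initial fluorescence not abnormally high, positive integrated signal ratio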;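 note: B-score derived from integrated fluorescence ratio over the kinetic read; more negative B-score means stronger inhibition of depolarization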
TRPC4 block: TRPC4 (mouse) channel inhibition; AID 2247; Q9QUQ5; B-score at 10 µM; 300,000 tested, 0.39% active; HEK293 TRPC4beta/mu-opioid, DAMGO-evoked Fluo4 calcium flux; stronger effect = lower value;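 active = B-score over 3 SD under the library average, no early fluorescence shift, positive overall ratio signal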
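Signal: kinetic Fluo4 fluorescence imaging of calcium influx. Material: stable TRPC4beta/mu-opioid receptor HEK293 cells. Probe or stimulus: DAMGO in two steps, submaximal then maximal.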
TRPC4 spec 2: second selectivity test of TRPC6 inhibitors: effect on mouse TRPC4. shares compounds with TRPC6 inhibitor. HEK293 TRPC4/MOR, membrane potential dye fluorescence; channel activated by saturating DAMGO dose. inhibition, % at 10 µM. 920 tested, 42% active. AID 2776;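 active = compounds whose fluorescence signal differed from control wells by over 3 SD, either direction, in both duplicate plates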
TRPC4 spec: mouse TRPC4 off-target activity of TRPC6 inhibitors. shares compounds with TRPC6 inhibitor. HEK293 TRPC4/mu-opioid, membrane potential fluorescence. 920 tested, 61% active. activity change, negative = inhibition, % at 10 µM. AID 2777;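 active = rise or fall in signal beyond 3 SD of buffer-only wells in both replicate plates, either sign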;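 note: integrated kinetic ratio of fluorescence range over baseline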
HEK293 MPD ctr 2-1: second counter-screen for TRPC6 inhibitors: parental HEK293 cells; shares compounds with TRPC6 inhibitor; parental HEK293 membrane potential dye fluorescence; maximal acetylcholine challenge after compound addition; signal change vs control, % at 10 µM; 920 tested, 31% active; AID 2779;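 active = membrane potential signal moving either way by over 3 SD of the maximum-effect control, in both duplicate plates, meaning non-specific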
HEK293 MPD ctr-1: parental HEK293 nonspecific activity of TRPC6 inhibitors; shares compounds with TRPC6 inhibitor; parental HEK293 membrane potential dye fluorescence; membrane potential signal change, % at 10 µM; 920 tested, 60% active; AID 2780;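 active = membrane potential signal shifting up or down by more than 3 SD of buffer-only wells, on both duplicate plates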
HEK293 MPD ctr-2: counter-screen for TRPC6 modulators: effect in parental HEK293 cells | shares compounds with TRPC6 inhibitor | membrane potential dye fluorescence | membrane potential signal change, % at 10 µM | 2,400 tested, 51% active;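 active = membrane potential signal moves up or down beyond 5 SD from buffer-only wells, on both duplicate plates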
HEK293 MPD ctr 2-2: second check of TRPC6 modulator effects in parental HEK293 cells. shares compounds with TRPC6 inhibitor. membrane potential dye fluorescence; after compound, maximal acetylcholine stimulation. inhibition, % at 10 µM. 2,400 tested, 14% active. AID 488926;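 active = membrane potential signal drops by more than 5 SD from the mean control signal, in both duplicate plates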
TRPC4 ctr mod: selectivity of TRPC6 modulators against mouse TRPC4; shares compounds with TRPC6 inhibitor; percent change from control (negative = decrease, positive = increase), % at 10 µM; AID 488927; 2,400 tested, 69% active; HEK293 TRPC4/mu-opioid, membrane potential fluorescence;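 active = membrane potential signal moved up or down beyond 5 SD of buffer control wells, in both duplicate plates, actives on both sides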
TRPC4 ctr inh 2: second selectivity test of TRPC6 modulators against mouse TRPC4. shares compounds with TRPC6 inhibitor. HEK293 TRPC4/mu-opioid, membrane potential dye fluorescence; stimulated with maximal-effect DAMGO. AID 488928. inhibition, % at 10 µM. 2,400 tested, 55% active;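 active = drop in membrane potential signal beyond 5 SD of the control wells in both duplicate plates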;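 note: TRPC4 counter screen for TRPC6 hits run under conditions tuned for TRPC6 not TRPC4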
TRPC6 inh conf: mouse TRPC6 inhibitor confirmation; HEK293-TRPC6, membrane potential dye, ACh-evoked depolarization; 3,300 tested, 43% active; inhibition, % at 10 µM; AID 488960; shares compounds with TRPC6 inhibitor;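 active = fluorescence ratio falls more than 5 SD below the full-stimulation control mean, in both duplicate runs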;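 note: integrated fluorescence ratio of peak minus minimum over baseline after agonist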
TRPC6 act confirm: mouse TRPC6 activator confirmation; shares compounds with TRPC6 inhibitor; HEK293-TRPC6 membrane potential dye fluorescence, FDSS; activation, % at 10 µM; 2,800 tested, 11% active; AID 488961;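 active = ratio signal rise beyond 5 SD above unstimulated control wells' mean, seen in both duplicate runs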
Of the large screens only hits and unclear results are named; the others gave an inactive call (follow-up assays come after a bar, where shown). In the library only some 2.3% were active in any assay of this set; here they are far more common.

CCN(CC)CCCOC(=O)C1(c2ccccc2)CCCC1	TRPC6 inhibitor -9.1 | TRPC4 spec 2 inactive | TRPC4 spec 12% | HEK293 MPD ctr 2-1 12% | HEK293 MPD ctr-1 12% | TRPC6 inh conf 60%
C=C1CC2C(=O)N(Cc3ccccc3)C(C(=O)OCC)(C(=O)OCC)C1N2C(=O)OC(C)(C)C (stereo not drawn)	none
Cc1ccc(S(=O)(=O)NCCC(=O)NC(C)CCc2ccccc2)cc1 (stereo not drawn)	none
CCCC(CCC)C(=O)OC1C[C@H]2CC[C@@H](C1)[N+]2(C)C (stereo partly drawn)	TRPC6 inhibitor -8.7 | TRPC4 spec 2 inactive | TRPC4 spec inactive | HEK293 MPD ctr 2-1 -30% | HEK293 MPD ctr-1 inactive | TRPC6 inh conf 94% | TRPC6 act confirm inactive
Cc1cc(C)n(-c2nc(NCCCN(C)C)c3c4c(sc3n2)CCCC4)n1	TRPC6 inhibitor -7.1 | TRPC4 spec 2 66% | TRPC4 spec inactive | HEK293 MPD ctr 2-1 inactive | HEK293 MPD ctr-1 inactive | TRPC6 inh conf 57% | TRPC6 act confirm inactive
Cc1cc(C)c2sc(N(CCCN(C)C)C(=O)c3ccc(Br)s3)nc2c1	TRPC6 inhibitor -9.6 | TRPC4 spec 2 35% | TRPC4 spec -17% | HEK293 MPD ctr 2-1 inactive | HEK293 MPD ctr-1 inactive | TRPC6 inh conf 78% | TRPC6 act confirm inactive
O=C(Nc1ccc(S(=O)(=O)Nc2ccccc2F)cc1)N1CCCCC1	none
O=C(CN1C(=O)COc2ccccc21)NCCCN1CCCC1	none
Nc1nonc1-n1nnc(C(=O)N/N=C/c2cccc(O)c2)c1CN1CCCC1	none
O=C(C[n+]1cccc(CNC(=O)c2ccc(OC(F)F)cc2)c1)Nc1ccccc1Cl	none
Cc1ccc(S(=O)(=O)N2CCC(NC(=O)C3CCCCC3)CC2)cc1	none
CC1CC(C)CN(c2ccc(NS(=O)(=O)c3ccccc3)cc2C(=O)O)C1 (stereo not drawn)	none
Cc1ccc(N2C(=O)CSC2c2cccnc2)cc1F (stereo not drawn)	TRPC6 inhibitor -6.7 | TRPC4 spec 2 inactive | TRPC4 spec inactive | HEK293 MPD ctr 2-1 inactive | HEK293 MPD ctr-1 inactive | TRPC6 inh conf inactive | TRPC6 act confirm inactive
CN(C)CC(=O)N1c2ccccc2Sc2ccc(Cl)cc21	none
CCN(CC)CCC(=O)N1c2ccccc2Sc2ccc(Cl)cc21	TRPC6 inhibitor -5.37 | HEK293 MPD ctr-2 216.5% | HEK293 MPD ctr 2-2 inactive | TRPC4 ctr mod 35.0% | TRPC4 ctr inh 2 45.5% | TRPC6 inh conf 78.5%
Clc1ccc(-c2cn(-c3ccccc3)c3[n+]2CCS3)cc1	TRPC6 inhibitor -7.4 | HEK293 MPD ctr-2 -96% | HEK293 MPD ctr 2-2 58% | TRPC4 ctr mod -16% | TRPC4 ctr inh 2 inactive | TRPC6 inh conf 48% | TRPC6 act confirm inactive
CN(Cc1ccccc1)S(=O)(=O)c1ccc2[nH]c(=O)ccc2c1	none
Cc1cc(N2CCN(C)CC2)ccc1NC(=O)c1ccc(-c2ccc(Cl)cc2)o1	TRPC4 act 50, TRPC6 inhibitor -9 | TRPC4 spec 2 16% | TRPC4 spec 2.7% | HEK293 MPD ctr 2-1 inactive | HEK293 MPD ctr-1 -334% | TRPC6 inh conf 67% | TRPC6 act confirm inactive
Cc1cccn2c(CNC3CCCc4ccccc43)c(C(=O)N3CCCCC3)nc12 (stereo not drawn)	TRPC6 inhibitor -8 | HEK293 MPD ctr-2 420% | HEK293 MPD ctr 2-2 75% | TRPC4 ctr mod 92% | TRPC4 ctr inh 2 55% | TRPC6 inh conf 74%
Cc1nc(Cl)sc1C(=O)Nc1cccc2ccccc12	none
CCCC(C)C(=O)Nc1nc(C)c(-c2csc(Nc3ccc(Cl)cc3)n2)s1 (stereo not drawn)	TRPC6 inhibitor -6 | HEK293 MPD ctr-2 inactive | HEK293 MPD ctr 2-2 inactive | TRPC4 ctr mod inactive | TRPC4 ctr inh 2 inactive | TRPC6 inh conf inactive | TRPC6 act confirm inactive
CC1=C(C(=O)OC(C)C)C(c2cccc(F)c2)N2C(=O)C(C)SC2=N1 (stereo not drawn)	TRPC6 inhibitor -6 | HEK293 MPD ctr-2 inactive | HEK293 MPD ctr 2-2 inactive | TRPC4 ctr mod 13.0% | TRPC4 ctr inh 2 inactive | TRPC6 inh conf inactive | TRPC6 act confirm inactive
CCN(CC)CCCNc1cc(C)nc2cc(-c3cccs3)nn12	TRPC6 inhibitor -7.5 | HEK293 MPD ctr-2 -416% | HEK293 MPD ctr 2-2 inactive | TRPC4 ctr mod -62% | TRPC4 ctr inh 2 52% | TRPC6 inh conf 44% | TRPC6 act confirm inactive
O=C(N/N=C/c1ccccc1)NC1CCCCC1	none
CCCCCCN1C=CC=C/C1=C/C=C(C#N)C#N	TRPC6 act 26 | HEK293 MPD ctr-2 370% | HEK293 MPD ctr 2-2 inactive | TRPC4 ctr mod 102% | TRPC4 ctr inh 2 inactive | TRPC6 inh conf inactive | TRPC6 act confirm 118%
CCSc1nc(C)cc(Oc2ccc(=O)n(C)n2)n1	TRPC6 inhibitor -8.6 | TRPC4 spec 2 inactive | TRPC4 spec inactive | HEK293 MPD ctr 2-1 inactive | HEK293 MPD ctr-1 inactive | TRPC6 inh conf inactive | TRPC6 act confirm inactive
Cc1ccc(O)c(Sc2cc(C)ccc2O)c1	TRPC6 inhibitor -8.4, TRPC4 block -6 | TRPC4 spec 2 inactive | TRPC4 spec -13% | HEK293 MPD ctr 2-1 inactive | HEK293 MPD ctr-1 -141% | TRPC6 inh conf 71% | TRPC6 act confirm inactive
O=C(CSCc1cnn(-c2ccccc2)c1-n1cccc1)NCc1ccccn1	TRPC6 inhibitor -6.3 | HEK293 MPD ctr-2 inactive | HEK293 MPD ctr 2-2 inactive | TRPC4 ctr mod 11% | TRPC4 ctr inh 2 inactive | TRPC6 inh conf inactive
